Rows were chosen to be rich in hits. Some 11% of all compounds tested hit in one or more screens of this group.
S1P1 ag-PAM – agonists and agonism potentiators of human S1P1 receptor | activation, % at 9.5 µM | 56,000 tested, 0.57% active | S1P1 CRE-bla cells, forskolin, beta-lactamase FRET, potentiator mode; S1P1 agonist co-added at EC20, 2 nM; 100% = saturating reference agonist, 0% = basal;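 active means activation above a cutoff set at the mean activation of all tested compounds plus 3 SD, cut at about 54% in these data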;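 further: forskolin at 4 µM as EC80 and the EC20 agonist is SEW2871; 100% = SEW2871 at its EC100 plus forskolin at EC80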
M1 antagonist – antagonists of rat M1 muscarinic receptor. B-score at 10 µM. CHO-M1 cells, Fluo-4 calcium, ACh EC80 antagonist mode; active compounds read low. P08482. AID 628. 64,000 tested, 3.4% active;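 active means calcium fluorescence response, raw or row-and-column corrected B-score, differing from the plate sample mean either way at a set confidence level, mostly lower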
S1P3 ag – S1P3 (human) receptor agonism; Q99500; S1P3 NFAT-BLA reporter cells, FRET ratio; relative to 1 µM S1P, basal subtracted; activation, % at 4.5 µM; 60,000 tested, 0.1% active; AID 373;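 active means activation above the screen-wide mean plus 3 SD, cut at about 4.5% in these data, passing the limit was not always enough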
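Assay system: CHO cells stably expressing human S1P3, Gα16 and NFAT-β-lactamase reporter. Timing: overnight plating, 4 h compound 37 °C, 2 h substrate RT. Signal: β-lactamase FRET emission ratio 460/535 nm. Measure: percent activation versus median 1 µM S1P response, basal-subtracted, per plate. Repeats: primary screen single test, confirmation screen in triplicate.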
D1 allo mod – allosterically modulates the human D1 dopamine receptor | HEK293 D1, CRE-luciferase, dopamine EC30 potentiation; actives deviate in either direction | B-score at 10 µM | 58,000 tested, 5.9% active | P21728;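 active means luminescence count or its row- and column-corrected plate score outside the 99.7% band of the plate's sample wells, on either side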
Target sequence (P21728 whole entry, looked up): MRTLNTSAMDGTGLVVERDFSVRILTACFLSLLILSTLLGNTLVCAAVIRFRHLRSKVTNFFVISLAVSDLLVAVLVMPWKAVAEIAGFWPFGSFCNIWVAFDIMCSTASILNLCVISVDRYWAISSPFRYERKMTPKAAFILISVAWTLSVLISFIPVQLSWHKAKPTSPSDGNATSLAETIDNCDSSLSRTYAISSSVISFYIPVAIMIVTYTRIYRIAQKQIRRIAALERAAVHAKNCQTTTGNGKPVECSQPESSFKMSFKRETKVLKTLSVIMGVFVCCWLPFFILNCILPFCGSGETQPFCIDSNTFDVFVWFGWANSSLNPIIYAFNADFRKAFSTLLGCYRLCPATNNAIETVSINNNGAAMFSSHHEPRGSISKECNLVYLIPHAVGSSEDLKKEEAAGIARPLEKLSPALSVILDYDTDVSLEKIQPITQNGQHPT
TNAP act DEA – activates human TNAP at intermediate phosphate acceptor concentration; purified TNAP, CDP-star luminescence, 100 mM DEA, 30 min; active compounds read high; scale: 0 levamisole-inhibited, 1 vehicle-only enzyme; activation factor at 20 µM; 64,000 tested, under 10 active; AID 813;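 active means activation factor of at least 2 at 20 µM, relative to controls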
M1 agonist – activates the M1 muscarinic receptor. CHO-M1 cells, Fluo-4 calcium fluorescence, agonist mode; active compounds read high. B-score at 10 µM. 64,000 tested, 3% active. AID 626;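 active means fluorescence rise, raw or as B-score row- and column-corrected plate score, outside the 99.7% band of its plate's samples, either direction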
M1 ag confirm – confirmation of rat M1 muscarinic receptor agonists. shares compounds with M1 agonist. 1,700 tested, 19% active. fluorescence change (max-min) at 10 µM. CHO-M1 cells, Fluo-4 calcium fluorescence, agonist mode; actives lie on both sides. AID 1488;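 active means fluorescence change differs from the solvent-only DMSO control mean at a set confidence level in both duplicate runs; inconclusive means differs from solvent-only control mean in just one of two runs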;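 further: an EC20 dose of acetylcholine follows compound addition during the same imaging run; raw fluorescence intensity difference in instrument units with no normalization to controls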
M4 agonist ctr – activates rat M4 receptor in counter-screen for M1 agonists; shares compounds with M1 agonist; CHO M4/Gqi5 cells, Fluo-4 calcium fluorescence, agonist mode; actives lie on both sides; fluorescence change (max-min) at 10 µM; 1,700 tested, 9% active;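 active means fluorescence change differing from the plate's solvent-only control wells at 99.7% confidence in both duplicates, whether higher or lower; inconclusive means differs from solvent controls in only one of two duplicates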
The depositor's hits bear a star; ? = inconclusive; nt = not tested or not shown.

SMILES	S1P1 ag-PAM	M1 antagonist	S1P3 ag	D1 allo mod	TNAP act DEA	M1 agonist	M1 ag confirm	M4 agonist ctr
O=C(CCCCCn1c(=O)[nH]c2ccccc2c1=O)N1CCN(Cc2ccc3c(c2)OCO3)CC1	-1	-1.3	-1	0.29	1.1	3.7*	-13	-35
COc1ccc2cc3cc(C(=O)NCc4ccc5c(c4)OCO5)oc3nc2c1	5	-0.51	0	0.79	0.9	2.1*	?	-46
CCC(=O)N1CCN(c2ccc(NC(=O)c3cc4ccccc4o3)cc2Cl)CC1	nt	-1.9*	-1	-3.9*	0.9	4.5*	-19	-35
COc1ccc(CCNc2ncnc3c2oc2ccccc23)cc1OC	116*	-4.1*	-1	-3.5	0.9	7.1*	17	4.6
CCOC(=O)C1=C(C)OC(N)=C(C#N)C1c1c(C)nn(-c2ccccc2)c1Cl (stereo not given)	nt	0.028	nt	1.1	0.9	0.84	nt	nt
COc1ccc(-c2ccc(-c3noc(C4CCCCC4)n3)c(OC)n2)cc1	5	-1.1	-1	0.18	0.9	3.9*	-11	?
Cc1cc(C)nc(SCC(=O)NCc2ccco2)n1	nt	0.2	0	-0.11	0.9	2.4*	-22*	-61
COc1cccc(NC(=O)C2CCCN(S(=O)(=O)c3cccc4cccnc34)C2)c1 (stereo not given)	-22	0.15	0	4.4	0.8	3.1*	?	-25
COc1ccc(CNn2c(C)nc3ccccc3c2=O)cc1	-24	-0.51	0	nt	0.8	5.6*	-8.3	-17
O=C(N1CCOCC1)N1CCN(S(=O)(=O)N2CCCCC2)CC1	nt	0.68	0	-0.16	0.9	-0.35	nt	nt
CCCN1Cc2cccc(C(=O)Nc3ccc(CN4CCCC4)cc3)c2C1=O	2	nt	0	3.3	0.9	nt	nt	nt
CCCc1nc(SCc2cccnc2)c2c(=O)n(C)c(=O)n(C)c2n1	-15	-1*	0	nt	1	2.6*	-25*	-81*
CCOC(=O)C1CCN(c2nc(C)nc3c2oc2ccccc23)CC1	nt	-0.98	nt	nt	1	0.9	nt	nt
CCN1C(=S)SC(=O)C1=C1C=C(C)OC(C)=C1	nt	-0.73	nt	1.2	0.8	-0.71	nt	nt
COc1cccc(N2CCN(Cc3nc(N)nc(Nc4ccccc4)n3)CC2)c1	10	-0.0044	-1	-1.3	0.9	6.3*	-29	-45
Cc1ccc(-n2nc3c(c2NC(=O)c2c(-c4ccccc4Cl)noc2C)CS(=O)(=O)C3)c(C)c1	nt	-0.45	nt	0.44	0.9	0.38	nt	nt
C=CCOC(=O)C1=C(C)OC(N)=C(C#N)C1c1c(C)nn(-c2ccccc2)c1Cl (stereo not given)	18	-0.093	0	-0.31	1	5.3*	?	-45
CCCCC(c1nnnn1Cc1ccco1)N1CCN(C(=O)c2ccco2)CC1 (stereo not given)	-20	0.19	-1	-0.58	1	-0.7	nt	nt
CCOC(=O)c1[nH]c(C)c(C(=O)OCC)c1C	-34	0.14	1	4.2	1	0.037	nt	nt
Clc1c(CSc2nc3ccccc3o2)nc2ccccn12	-12	-1.2	0	-0.61	1	21*	2.1	-23
CCN(Cc1ccccc1)C(c1ccncc1)c1nnnn1C(C)(C)C (stereo not given)	0	0.99	-2	0.013	0.9	0.79	nt	nt
COc1ccc2c(C)nc(Nc3nc(C)cc(=O)[nH]3)nc2c1	-115	0.15	1	-0.099	1.1	-0.24	nt	nt
O=C(Nc1cccc(F)c1)c1c(F)c(F)c(F)c(F)c1F	25	-1	0	-0.94	0.9	3.7*	-0.43	-58
O=C(CSc1ncnc2c1oc1ccccc12)OCc1ccccc1	-16	1	0	0.59	0.9	-0.37	nt	nt
COCCn1c(C)cc(C(=O)COC(=O)c2c(C)nn(Cc3ccccc3)c2C)c1C	nt	-0.21	nt	nt	0.9	-0.29	nt	nt
SMILES	S1P1 ag-PAM	M1 antagonist	S1P3 ag	D1 allo mod	TNAP act DEA	M1 agonist	M1 ag confirm	M4 agonist ctr
Cc1ccccc1N1C(=O)c2cccc3c(N(C)CCO)ccc(c23)C1=O	26	-0.15	-1	2.1	0.7	91*	868*	912*
CCOc1ccc(S(=O)(=O)NCC2CCCO2)c2cccnc12 (stereo not given)	10	1.6	0	-1.2	1	0.29	nt	nt
CCOc1ccc(C2C(C#N)=C(N)Oc3cc(C)n(CCN(C)C)c(=O)c32)cc1OCC (stereo not given)	-1	0.28	0	0.032	0.9	1	nt	nt
OC(CNCCc1ccccc1)c1ccccc1 (stereo not given)	-20	-0.034	1	-0.48	0.9	-0.89	nt	nt
CC(=O)Nc1ccc(S(=O)(=O)Nc2nc3ccccc3nc2Sc2nncn2C)cc1	nt	0.3	nt	0.33	0.9	43*	55*	12
CCNc1nc(N)nc(Oc2ccc(OCCOc3ccccc3)nn2)n1	-39	1.4	0	1	0.9	-0.063	nt	nt
Cc1cc(-n2c(C)cc(C(=O)CSc3ncnc4ccccc34)c2C)no1	nt	-1.4	nt	-3.2*	1	7*	-5.4	?
CC(=O)NCCc1ccc(S(=O)(=O)N2CCOCC2)cc1	-14	0.75	0	0.27	0.9	2.2*	-3	-36
CC(C)N1CCc2c(sc(N)c2C#N)C1	-10	0.084	-2	-0.38	0.9	13	nt	nt
CC(=O)N1CCc2cc(S(=O)(=O)CCC(=O)Nc3c(C)n(C)n(-c4ccccc4)c3=O)ccc21	-5	-0.51	-1	-0.53	0.9	8.6*	?	-32
O=C(c1ccco1)c1cn[nH]c1-c1ccc(Cl)cc1O	nt	-0.6	nt	0.37	1	0.9	nt	nt
O=C1Nc2ccccc2C1(O)Cc1ccncc1 (stereo not given)	16	0.21	-1	-0.046	1	-0.19	nt	nt
O=C1C=C(N2CCN(C3=CC(=O)CCC3)CC2)CCC1	11	-0.5	-4	-0.55	0.9	0.52	nt	nt
CCn1cc2c(c1-c1cccc(C)c1)c(=O)n(C)c(=O)n2C	-2	-0.32	0	nt	0.9	0.33	nt	nt
Cn1c(N2CCC(C(N)=O)CC2)nc2c1c(=O)n(Cc1cccc(Br)c1)c(=O)n2C	16	0.093	-1	0.41	0.9	-0.87	nt	nt
COc1ccc(C2C(C#N)=C(N)SC(N)=C2C#N)cc1OC	-15	-0.22	-3	nt	1	38*	-11	-51
